Assays:
Type in all cases: functional
EKVX [1] = assay: Growth inhibition of human EKVX cells incubated for 48 hrs by sulforhodamine B assay
Method in brief: (§1)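 Cells seeded at 5,000–40,000/well according to doubling time and preincubated 24 h at 37 °C, 5% CO2. Time-zero plates were TCA-fixed. DMSO concentrate was diluted in medium with 50 µg/ml gentamicin to give five concentrations (10-fold or ½ log steps), then exposed 48 h. Cells were TCA-fixed, stained with 0.4% SRB and read at 515 nm. Percent growth was taken against time-zero and control; GI50, TGI and LC50 derived.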

[2] = Growth inhibition of human HOP92 cells incubated for 48 hrs by sulforhodamine B assay; details: HOP-92, 48 h; method in brief: as §1
[3] = Growth inhibition of human OVCAR3 cells incubated for 48 hrs by sulforhodamine B assay; details: OVCAR-3, 48 h
Method in brief: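 Cells were plated at 5,000–40,000 per well according to doubling time and preincubated 24 h at 37 °C in 5% CO2; time-zero plates were then TCA-fixed. Five concentrations (10-fold or ½-log dilutions, DMSO stock) were incubated 48 h. Cells were TCA-fixed, stained with 0.4% SRB and read at 515 nm. GI50 was taken where [(Ti−Tz)/(C−Tz)]×100 = 50.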

SK-MEL-28 = assay: Growth inhibition of human SK-MEL-28 cells assessed as cell growth at 10^-8 M incubated for 48 hrs by sulforhodamine B assay; details: SK-MEL-28, 48 h, read-out: Activity
A498 = assay: Growth inhibition of human A498 cells assessed as cell growth at 10^-8 M incubated for 48 hrs by sulforhodamine B assay; details: A498, 48 h, read-out: Activity
Method in brief: (§2)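 Five-dose assay: five concentrations from 10-fold or ½-log serial dilutions. Cells are plated at 5,000–40,000 per well according to doubling time, grown 24 h, then exposed 48 h at 37 °C, 5% CO₂. Fixed with cold 50% TCA (final addition) for 60 min at 4 °C and stained with 0.4% SRB in 1% acetic acid. Bound dye is solubilized in 10 mM Tris base and read at 515 nm. GI₅₀ is where [(Ti−Tz)/(C−Tz)]×100 = 50, with a time-zero plate as Tz.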

[4] = Growth inhibition of human Caki1 cells assessed as cell growth at 10^-8 M incubated for 48 hrs by sulforhodamine B assay; details: CAKI-1, 48 h, read-out: Activity; method in brief: as §1
[5] = Growth inhibition of human RPMI8226 cells assessed as cell growth at 10^-7 M incubated for 48 hrs by sulforhodamine B assay; details: RPMI-8226, 48 h, read-out: Activity
A549 = assay: Growth inhibition of human A549/ATCC cells assessed as cell growth at 10^-7 M incubated for 48 hrs by sulforhodamine B assay; details: A549, 48 h, read-out: Activity; method in brief: as §2
HT-29 = assay: Growth inhibition of human HT-29 cells assessed as cell growth at 10^-7 M incubated for 48 hrs by sulforhodamine B assay; details: HT-29, 48 h, read-out: Activity
SR = assay: Growth inhibition of human SR cells assessed as cell growth at 10^-4 M incubated for 48 hrs by sulforhodamine B assay; details: read-out: Activity
EKVX [6] = assay: Growth inhibition of human EKVX cells assessed as cell growth at 10^-4 M incubated for 48 hrs by sulforhodamine B assay; details: read-out: Activity; method in brief: as §1
[7] = Growth inhibition of human HCC2998 cells assessed as cell growth at 10^-4 M incubated for 48 hrs by sulforhodamine B assay; details: HCC 2998, 48 h, read-out: Activity
[8] = Growth inhibition of human SW620 cells assessed as cell growth at 10^-4 M incubated for 48 hrs by sulforhodamine B assay; details: SW-620, 48 h, read-out: Activity
[9] = Growth inhibition of human OVCAR5 cells assessed as cell growth at 10^-4 M incubated for 48 hrs by sulforhodamine B assay; details: OVCAR-5, 48 h, read-out: Activity
[10] = Growth inhibition of human BT549 cells assessed as cell growth at 10 uM incubated for 48 hrs by sulforhodamine B assay; details: BT-549, 48 h, read-out: Activity
Method in brief: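 One-dose screen at 10 µM final. Cells are plated at 5,000–40,000 per well according to doubling time and preincubated 24 h at 37 °C, 5% CO₂. Compound (DMSO stock diluted in medium with 50 µg/ml gentamicin) is then added for 48 h. Growth percent is read by sulforhodamine B staining, absorbance at 515 nm.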

T47D [11] = assay: Growth inhibition of human T47D cells assessed as cell growth at 10 uM incubated for 48 hrs by sulforhodamine B assay; details: read-out: Activity
[12] = Growth inhibition of human HL-60(TB) cells assessed as cell growth at 10^-6 M incubated for 48 hrs by sulforhodamine B assay; details: HL-60, 48 h, read-out: Activity
Method in brief: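 Cells plated at 5,000–40,000/well according to doubling time and preincubated 24 h at 37 °C, 5% CO₂, with time-zero plates TCA-fixed. Drugs were kept as DMSO concentrates at 400× the top concentration and diluted in medium with 50 µg/ml gentamicin. Five 10-fold or ½-log dilutions were run for 48 h, followed by SRB staining and A515. Percent growth = (Ti−Tz)/(C−Tz)×100, or (Ti−Tz)/Tz×100 when Ti<Tz.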

[13] = Growth inhibition of human TK10 cells assessed as cell growth at 10^-6 M incubated for 48 hrs by sulforhodamine B assay; details: TK-10, 48 h, read-out: Activity
T47D [14] = assay: Growth inhibition of human T47D cells assessed as cell growth at 10^-6 M incubated for 48 hrs by sulforhodamine B assay; details: read-out: Activity
CCRF-CEM = assay: Growth inhibition of human CCRF-CEM cells assessed as cell growth at 10^-5 M incubated for 48 hrs by sulforhodamine B assay; details: read-out: Activity
Method in brief: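 Leukemia line in the five-dose format: five concentrations from 10-fold or ½-log serial dilutions. Plated at 5,000–40,000 cells per well, preincubated 24 h, then compound added for 48 h at 37 °C, 5% CO₂. Sulforhodamine B absorbance read at 515 nm. Growth is computed against time-zero (Tz) and control (C) readings; GI₅₀ is where [(Ti−Tz)/(C−Tz)]×100 = 50.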

[15] = Growth inhibition of human SF295 cells assessed as cell growth at 10^-5 M incubated for 48 hrs by sulforhodamine B assay; details: SF-295, 48 h, read-out: Activity
EKVX [16] = assay: Growth inhibition of human EKVX cells assessed as cell growth at 10 uM incubated for 48 hrs by sulforhodamine B assay; details: read-out: Activity
Method in brief: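 Primary screen at one dose (10 µM) across 60 human cancer cell lines. Readout was growth percent relative to untreated control and time-zero.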

Work on `c1ccc(-c2nc(Nc3ccc(-c4nc5ccccc5[nH]4)cc3)nc(N3CCOCC3)n2)cc1` yielded a GI50 (EKVX [1]; read-out: GI50) of 1.59 µM, an LC50 (EKVX [1]; read-out: LC50) of 7.33 µM and a TGI (EKVX [1]; read-out: TGI) of 3.42 µM. The GI50 (EKVX [1]; read-out: pGI50 (converted)) was 1.58 µM, the LC50 (EKVX [1]; read-out: pLC50 (converted)) was 7.41 µM and the TGI (EKVX [1]; read-out: pTGI (converted)) was 3.39 µM. It also gave a GI50 ([2]; read-out: GI50) of 1.38 µM, an LC50 (concentration killing 50% of starting cells) ([2]; read-out: LC50) of 6.73 µM and a TGI ([2]; read-out: TGI) of 3.05 µM. It also gave a GI50 ([2]; read-out: pGI50 (converted)) of 1.38 µM, an LC50 (concentration killing 50% of starting cells) ([2]; read-out: pLC50 (converted)) of 6.76 µM and a TGI ([2]; read-out: pTGI (converted)) of 3.02 µM. For the same molecule, the GI50 ([3]; read-out: GI50) was 1.52 µM, the CC50 ([3]; read-out: LC50 (the source's name)) was 5.83 µM and the TGI ([3]; read-out: TGI) was 2.98 µM. The GI50 ([3]; read-out: pGI50 (converted)) was 1.51 µM, the CC50 ([3]; read-out: pLC50 (the source's name) (converted)) was 5.89 µM and the TGI ([3]; read-out: pTGI (converted)) was 2.95 µM. It also gave a growth at 0.01 µM (SK-MEL-28) of 103%, a growth at 0.01 µM (A498) of 86% and a growth at 0.01 µM [4] of 91%. The growth at 0.1 µM [5] was 97%, the growth at 0.1 µM (A549) was 97% and the growth at 0.1 µM (HT-29) was 108%. For the same molecule, the growth at 100 µM (SR) was -28%, the growth at 100 µM (EKVX [6]) was -66% and the growth at 100 µM [7] was -48%. For the same molecule, the growth at 100 µM [8] was -84%, the growth at 100 µM [9] was -75% and the growth at 10 µM [10] was 33.6%. The growth at 10 µM (T47D [11]) was -62.3%, the growth at 1 µM [12] was -7% and the growth at 1 µM [13] was 119%. The growth at 1 µM (T47D [14]) was 78%, the growth at 10 µM (CCRF-CEM) was -33% and the growth at 10 µM [15] was -76%. The growth at 10 µM (EKVX [16]) was -66.9%.
